Assay results as given in ChEMBL document CHEMBL2396521, “Development and characterization of glutamyl-protected N-hydroxyguanidines as reno-active nitric oxide donor drugs with therapeutic potential in acute renal failure” (J Med Chem, 2013).
Activity calls are given as the source filed them. The rule behind the calls is not given here.

Legend:
[1] = tested on: Aorta; experiment: Vasodilatory activity in Wistar rat endothelium-intact aorta assessed as reversibility of reduction of acetylcholine-induced vasoconstriction in presence of ODQ; assay type: functional; parameters: concentration or dose not given beside the values
[2] = tested on: Aorta; experiment: Vasodilatory activity in Wistar rat endothelium-intact aorta assessed as reduction of acetylcholine-induced vasoconstriction; assay type: functional, tissue-based
How it was run: (§1)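 Male Wistar rat aortic rings (~3 mm) in a myograph at 37 °C in oxygenated Krebs, stretched to 15 mN, with maximal contraction set by 60 mM KCl and endothelium checked with ACh. Precontracted rings received NHG as a single 100 μM dose or cumulatively at 1−100 μM. Parallel rings were exposed before and during dosing to L-NAME 200 μM, L-Arg 100 μM, Hb 10 μM or ODQ 50 μM.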

[3] = tested on: Aorta; experiment: Vasodilatory activity in Wistar rat endothelium-intact aorta assessed as reduction of acetylcholine-induced vasoconstriction at 100 uM in presence of gamma-glutamyl transpeptidase; assay type: functional
How it was run: (§2)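 Aortic ring myograph (rat, 37 °C, Krebs, precontracted). The glutamyl prodrug at 10 mM was preincubated with γ-GT (100 mU/5 mM gly-gly) for 1 h at 37 °C before addition to the bath at 100 μM. Hemoglobin (10 μM), where present, was used as NO scavenger.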

[4] = tested on: Aorta; experiment: Vasodilatory activity in Wistar rat endothelium-intact aorta assessed as reduction of acetylcholine-induced vasoconstriction at 100 uM; assay type: functional, tissue-based; how it was run: as §1
[5] = tested on: Aorta; experiment: Vasodilatory activity in Wistar rat endothelium-intact aorta assessed as reduction of acetylcholine-induced vasoconstriction at 100 uM in presence of gamma-glutamyl transpeptidase and oxyhemoglobin; assay type: functional, tissue-based; how it was run: as §2
[6] = organism: Rattus norvegicus; experiment: Induction of NOx production in Wistar rat renal medullar homogenates at 100 uM after 1 hr by Griess test in presence of L-NAME; assay type: functional, tissue-based; conditions: Renal medulla
How it was run: (§3)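 Crude homogenates of liver, renal cortex or renal medulla from freshly killed adult male Wistar rats, prepared in ice-cold HBSS with 1% Triton X. NHG at 100 μM was incubated for 1 h at 37 °C, with or without L-NAME (200 μM), then spun at 1000g and 4 °C. NOx (nitrite + nitrate) was measured by Griess assay. n = 4−5; paired t-tests.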

[7] = organism: Rattus norvegicus; experiment: Induction of NOx production in Wistar rat renal cortex homogenates at 100 uM after 1 hr by Griess test in presence of L-NAME; assay type: functional, tissue-based; how it was run: as §3
[8] = tested on: Liver; experiment: Induction of NOx production in Wistar rat liver homogenates at 100 uM after 1 hr by Griess test in presence of L-NAME; assay type: functional, tissue-based; how it was run: as §3
[9] = Induction of xanthine/xanthine oxidase-mediated NOx production at 100 uM after 1 hr by Griess test in presence of allopurinol; assay type: physicochemical
How it was run: (§4)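 Cell-free xanthine/xanthine oxidase (100 μM X / 100 mU XO) was made fresh daily in KPE buffer. NHG at 100 μM was incubated for 1 h at 37 °C, with or without allopurinol (100 μM), then centrifuged at 1000g and 4 °C. NOx was measured by Griess assay. n = 4−5; paired t-tests.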

[10] = organism: Rattus norvegicus; experiment: Induction of NOx production in Wistar rat renal medullar homogenates at 100 uM after 1 hr by Griess test; assay type: functional, tissue-based; conditions: Renal medulla; how it was run: as §3
[11] = organism: Rattus norvegicus; experiment: Induction of NOx production in Wistar rat renal cortex homogenates at 100 uM after 1 hr by Griess test; assay type: functional, tissue-based; how it was run: as §3
[12] = tested on: Liver; experiment: Induction of NOx production in Wistar rat liver homogenates at 100 uM after 1 hr by Griess test; assay type: functional, tissue-based; how it was run: as §3
[13] = Induction of xanthine/xanthine oxidase-mediated NOx production at 100 uM after 1 hr by Griess test; assay type: physicochemical; how it was run: as §4
[14] = tested on: Aorta; experiment: Vasodilatory activity in Wistar rat endothelium-intact aorta assessed as reduction of acetylcholine-induced vasoconstriction at 100 uM in presence of L-NAME; assay type: functional, tissue-based; how it was run: as §1
[15] = tested on: Kidney; experiment: Prodrug activation in Wistar rat kidney homogenates assessed as formation of N-(4-Phenylethyl)-N'-hydroxyguanidine Hydrochloride at 1 to 100 uM; assay type: tissue-based; conditions: tissue homogenate, TDE = time-dependent effect
How it was run: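 Prodrug at 1, 10 or 100 μM was incubated with freshly pooled (n = 3) male Wistar rat kidney homogenate. Samples were taken every 15 min over 45 min, and the parent NHG was quantified by positive-ion LC-MS/MS on a C18 column with 0.1% formic acid in 95% water/5% acetonitrile. Total protein was determined by Lowry assay.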

[16] = tested on: Kidney; experiment: Prodrug activation in Wistar rat kidney homogenates assessed as formation of N-(4-Phenylethyl)-N'-hydroxyguanidine Hydrochloride after 10 to 40 mins; assay type: tissue-based; conditions: tissue homogenate
[17] = tested on: Kidney; experiment: Vasodilatory activity in Wistar rat isolated perfused rat kidney model in presence of gamma-glutamyl transpeptidase; assay type: functional, tissue-based
How it was run: (§5)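 Isolated perfused kidney from a pentobarbital-anaesthetized (i.p.) male Wistar rat, perfused at 10 mL/min with perfusion pressure read via a side-port transducer. After 20 min equilibration, pressure was raised to 120−140 mmHg with phenylephrine (0.3 μM increments). Compound was added cumulatively to the perfusate (1 μM to 1 mM).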

[18] = tested on: Kidney; experiment: Vasodilatory activity in Wistar rat isolated perfused rat kidney model at 250 uM in presence of gamma-glutamyl transpeptidase; assay type: functional, tissue-based; how it was run: as §5
[19] = tested on: Aorta; experiment: Vasodilatory activity in Wistar rat endothelium-intact aorta assessed as reduction of acetylcholine-induced vasoconstriction at 100 uM in presence of L-Arg; assay type: functional, tissue-based; how it was run: as §1
[20] = tested on: Aorta; experiment: Vasodilatory activity in Wistar rat endothelium-intact aorta assessed as reduction of acetylcholine-induced vasoconstriction at 100 uM in presence of ODQ; assay type: functional, tissue-based; how it was run: as §1
[21] = tested on: Aorta; experiment: Vasodilatory activity in Wistar rat endothelium-intact aorta assessed as reduction of acetylcholine-induced vasoconstriction at 100 uM in presence of hemoglobin; assay type: functional, tissue-based; how it was run: as §1
[22] = organism: Rattus norvegicus; experiment: Induction of NOx production in Wistar rat renal medullar homogenates at 100 uM after 1 hr by Griess test in presence of gamma-glutamyl transpeptidase; assay type: functional, tissue-based; conditions: Renal medulla
[23] = organism: Rattus norvegicus; experiment: Induction of NOx production in Wistar rat renal cortex homogenates at 100 uM after 1 hr by Griess test in presence of gamma-glutamyl transpeptidase; assay type: functional, tissue-based
[24] = tested on: Liver; experiment: Induction of NOx production in Wistar rat liver homogenates at 100 uM after 1 hr by Griess test in presence of gamma-glutamyl transpeptidase; assay type: functional, tissue-based
[25] = Induction of xanthine/xanthine oxidase-mediated NOx production at 100 uM after 1 hr by Griess test in presence of gamma-glutamyl transpeptidase; assay type: physicochemical

Cl.N/C(=N\O)NCCc1cccc2ccccc12
Activity [1]: 1%
EC50 [2]: 50.1 µM

CN(CCCC(=O)O)c1noc(CC[C@H](N)C(=O)O)n1
Activity [3]: inactive
Activity [4]: inactive

CN(CCCC(=O)O)/C(=N\O)NC(=O)CC[C@H](N)C(=O)O
Activity [5]: inactive
Activity [3]: 18%
Activity [4]: inactive

Cl.N/C(=N\O)NCCc1ccc(Br)cc1
Activity [1]: 34%
EC50 [2]: 15.8 µM

CN(CCCC(=O)O)C(N)=O
pEC50 [2]: inactive
Activity [6]: Active
Activity [7]: Active
Activity [8]: Active
Activity [9]: Active
Activity [10]: 1 µM
Activity [11]: 1 µM
Activity [12]: 1 µM
Activity [13]: Not Active

CN(CCCC(=O)O)/C(N)=N/O
Activity [14]: inactive
Activity [4]: Active
Activity [10]: 1 µM
Activity [11]: 1 µM
Activity [12]: 1 µM
Activity [13]: Active

Cl.N/C(=N\O)NCCc1ccc(F)cc1
Activity [1]: 11%
EC50 [2]: 63.1 µM

COc1ccc(CCN/C(N)=N/O)cc1.Cl
Activity [1]: 40%
EC50 [2]: 50.1 µM

N/C(=N\O)NCCc1ccc(O)cc1
EC50 [2]: 63.1 µM

COc1ccccc1CCN/C(N)=N/O.Cl
Activity [1]: 14%
EC50 [2]: 20 µM

Cl.N=C(NO)NCc1ccccc1
Activity [1]: 37%
EC50 [2]: 12.6 µM

N/C(=N\OCc1ccc(NC(=O)CC[C@H](N)C(=O)O)cc1)NCCc1ccccc1
Drug metabolism [15]: tde
Drug metabolism [16]: Dose-dependent effect
EC50 [17]: 50 µM
Activity [1]: Active
Activity [3]: Active
Activity [4]: Active

COc1cccc(CCN/C(N)=N/O)c1.Cl
Activity [1]: 9%
EC50 [2]: 3.98 µM

Cc1ccc(CCN/C(N)=N/O)cc1.Cl
Activity [1]: 35%
EC50 [2]: 12.6 µM

Cl.N/C(=N\O)NCCCCc1ccccc1
Activity [1]: 28%
EC50 [2]: 631 µM

N[C@@H](CCC(=O)NCCCC(=O)N/C(=N\OC(=O)CCCNC(=O)CC[C@H](N)C(=O)O)NCCc1ccccc1)C(=O)O
Activity [18]: inactive

Cl.N/C(=N\O)NCCc1ccccc1
Activity [19]: inactive
Activity [20]: inactive
Activity [21]: inactive
Activity [1]: 75%
EC50 [2]: 25.1 µM
Activity [14]: inactive

N=C(NO)NCCC[C@H](N)C(=O)O
Activity [19]: inactive
Activity [20]: inactive
Activity [21]: inactive
Activity [14]: inactive
Activity [4]: Active
Activity [22]: inactive
Activity [23]: inactive
Activity [24]: inactive
Activity [25]: Not Active
Activity [6]: inactive
Activity [7]: inactive
Activity [8]: inactive
Activity [9]: Not Active
Activity [10]: 5 µM
Activity [11]: 5 µM
Activity [12]: 5 µM
Activity [13]: 5 µM

Cl.N/C(=N\O)NCCCc1ccccc1
Activity [1]: 68%
EC50 [2]: 15.8 µM

CCCCN/C(N)=N/O.Cl
Activity [1]: 100%
EC50 [2]: 31.6 µM

Cl.N/C(=N\O)NCCc1ccc(Cl)cc1
Activity [1]: 11%
EC50 [2]: 100 µM
